Laboratory results reported in ChEMBL document CHEMBL3120083, “Discovery of N-[4-[6-tert-butyl-5-methoxy-8-(6-methoxy-2-oxo-1H-pyridin-3-yl)-3-quinolyl]phenyl]methanesulfonamide (RG7109), a potent inhibitor of the hepatitis C virus NS5B polymerase” (J Med Chem, 2014).
In brackets after ≈: the same amount, converted by molar mass.

Experiments:
Hepatitis C virus [1] = assay: Antiviral activity against Hepatitis C virus genotype 1a H77 infected in human 2209-23 cells after 72 hrs by luciferase reporter gene assay; format: functional, organism-based, Hepacivirus hominis; conditions: genotype 1a H77, 2209-23, 72 h
[2] = Inhibition of N-terminal 6xHis-tagged Hepatitis C virus genotype 1b Con1 NS5B polymerase containing 21-amino acid deletion at C-terminus expressed in Escherichia coli using radiolabeled UTP as substrate after 2 hrs by scintillation counting analysis; parameters: species or system Hepatitis C virus (isolate Con1)
Outline: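 GT-1b Con1 NS5B polymerase (NS5B570n-Con1) activity assay run with RNA template at 3 nM and enzyme at 3 nM. IC50 reported in nM.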

[3] = Thermodynamic solubility of the compound; format: physicochemical; conditions: read-out: Therm_solubility
Hepatitis C virus [4] = assay: Antiviral activity against Hepatitis C virus genotype 1b Con1 infected in human 2209-23 cells after 72 hrs by luciferase reporter gene assay; format: functional, organism-based, Hepacivirus hominis; conditions: isolate Con1, 2209-23, 72 h
Outline: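 Stable GT-1b Con1 subgenomic replicon cell line expressing a renilla luciferase reporter, used as the readout of inhibition. EC50 from luciferase signal, n 2.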

Row | Compound | EC50 (Hepatitis C virus [1]) [nM] | EC50 (Hepatitis C virus [4]) [nM] | IC50 [2] [nM] | solubility thermodynamic [3] [µg/mL]
1 | COc1c(C(C)(C)C)cc(-c2ccc[nH]c2=O)c2ncc(N3CC[C@H](CNS(C)(=O)=O)C3)cc12 | 7.9 | – | 0.2 | 11 (≈ 22.7 µM)
2 | COc1c(C(C)(C)C)cc(-n2ccc(=O)[nH]c2=O)c2ccc(-c3ccc(NS(C)(=O)=O)cc3)cc12 | 4 | 1 | – | –
3 | COc1c(C(C)(C)C)cc(-c2ccc[nH]c2=O)c2ncc(N3CC(CNS(C)(=O)=O)C3)cc12 | 532 | – | 3.5 | –

Continued, in another order:

Row | EC50 (Hepatitis C virus [1]) [nM] | EC50 (Hepatitis C virus [4]) [nM] | Compound | IC50 [2] [nM] | solubility thermodynamic [3] [µg/mL]
4 | 25 | 16 | CC(C)(C)c1cc(-c2cc(F)c[nH]c2=O)c2ncc(-c3ccc(NS(C)(=O)=O)cc3)cc2c1 | – | –
5 | 83 | 12 | COc1c(C(C)(C)C)cc(-n2ccc(=O)[nH]c2=O)c2ccc(-c3ccc(NS(C)(=O)=O)cc3)nc12 | – | –
